Data reported in ChEMBL document CHEMBL1131306, “Novel and specific respiratory syncytial virus inhibitors that target virus fusion” (J Med Chem, 1998).

Experiments:
Assay type in all cases: functional, organism-based
Human alphaherpesvirus 1 = test: Inhibitory concentration was evaluated against herpes simplex 1,strain patton.
In short: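 HSV-1 strain Patton in African green monkey kidney (Vero) cells, seeded 4 × 10^4/well on day 0. Compound added day 1 as 10 two-fold dilutions, at least in duplicate, then virus added. Growth measured by ELISA 28 h post-infection. IC50 = 50% growth inhibition, averaged; repeated in two different weeks, retested if over 2-fold apart.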

Human betaherpesvirus 5 = test: Inhibitory concentration was evaluated against human cytomegalovirus (HCMV),strain Ad169.
In short: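 HCMV Ad169 engineered to encode β-glucuronidase. Human foreskin fibroblasts seeded 4 × 10^4/well on day 0. Compound added day 1 as 10 two-fold dilutions, each at least in duplicate, then virus added. Growth read as β-glucuronidase in culture on day 4. IC50 averaged; each compound run at least twice in different weeks, retested if IC50s differed over 2-fold.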

Human orthopneumovirus = test: Inhibitory concentration was evaluated against human respiratory syncytial virus,(HRSV) strain A2.
In short: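 HRSV strain A2 (160 PFU/well) on human foreskin fibroblasts seeded 4 × 10^4/well day 0. Compound added day 1, serially diluted 2-fold over 10 concentrations, at least in duplicate. After 4 days at 37 °C, virus growth quantified by ELISA. IC50 = 50% growth inhibition, averaged; tested in two separate weeks, retested if values differed over 2-fold.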

IC50 (Human alphaherpesvirus 1) [µM] | IC50 (Human betaherpesvirus 5) [µM] | IC50 (Human orthopneumovirus) [µM] | Structure (SMILES)
> 25 | > 25 | > 25 | CCCN(CCC)S(=O)(=O)c1cccc(Nc2nc(Nc3cccc(S(=O)(=O)N(CCC)CCC)c3)nc(Nc3ccc(-c4ccc(Nc5nc(Nc6cccc(S(=O)(=O)N(CCC)CCC)c6)nc(Nc6cccc(S(=O)(=O)N(CCC)CCC)c6)n5)cc4S(=O)(=O)O)c(S(=O)(=O)O)c3)n2)c1
14.7 | 2.3 | 0.09 | O=S(=O)(O)c1cc(Nc2nc(Nc3cccc(S(=O)(=O)N(CCO)CCO)c3)nc(Nc3cccc(S(=O)(=O)N(CCO)CCO)c3)n2)ccc1-c1ccc(Nc2nc(Nc3cccc(S(=O)(=O)N(CCO)CCO)c3)nc(Nc3cccc(S(=O)(=O)N(CCO)CCO)c3)n2)cc1S(=O)(=O)O
8.8 | 1.2 | 1.7 | NS(=O)(=O)c1cccc(Nc2nc(Nc3cccc(S(N)(=O)=O)c3)nc(Nc3ccc(-c4ccc(Nc5nc(Nc6cccc(S(N)(=O)=O)c6)nc(Nc6cccc(S(N)(=O)=O)c6)n5)cc4S(=O)(=O)O)c(S(=O)(=O)O)c3)n2)c1
– | > 25 | 22.5 | NC(=O)CCN(CCC(N)=O)S(=O)(=O)c1cccc(Nc2nc(Nc3cccc(S(=O)(=O)N(CCC(N)=O)CCC(N)=O)c3)nc(Nc3ccc(CCc4ccc(Nc5nc(Nc6cccc(S(=O)(=O)N(CCC(N)=O)CCC(N)=O)c6)nc(Nc6cccc(S(=O)(=O)N(CCC(N)=O)CCC(N)=O)c6)n5)cc4S(=O)(=O)O)c(S(=O)(=O)O)c3)n2)c1
> 25 | 18.5 | 0.05 | NC(=O)CCN(CCC(N)=O)S(=O)(=O)c1cccc(Nc2nc(Nc3cccc(S(=O)(=O)N(CCC(N)=O)CCC(N)=O)c3)nc(Nc3ccc(-c4ccc(Nc5nc(Nc6cccc(S(=O)(=O)N(CCC(N)=O)CCC(N)=O)c6)nc(Nc6cccc(S(=O)(=O)N(CCC(N)=O)CCC(N)=O)c6)n5)cc4S(=O)(=O)O)c(S(=O)(=O)O)c3)n2)c1
5.5 | > 25 | 0.15 | NC(=O)CCN(CCC(N)=O)S(=O)(=O)c1cccc(Nc2nc(Nc3cccc(S(=O)(=O)N(CCC(N)=O)CCC(N)=O)c3)nc(Nc3ccc(/C=C/c4ccc(Nc5nc(Nc6cccc(S(=O)(=O)N(CCC(N)=O)CCC(N)=O)c6)nc(Nc6cccc(S(=O)(=O)N(CCC(N)=O)CCC(N)=O)c6)n5)cc4S(=O)(=O)O)c(S(=O)(=O)O)c3)n2)c1

Second part, the molecule before the results:

Structure (SMILES) | IC50 (Human alphaherpesvirus 1) [µM] | IC50 (Human betaherpesvirus 5) [µM] | IC50 (Human orthopneumovirus) [µM]
NC(=O)CCNS(=O)(=O)c1cccc(Nc2nc(Nc3cccc(S(=O)(=O)NCCC(N)=O)c3)nc(Nc3ccc(-c4ccc(Nc5nc(Nc6cccc(S(=O)(=O)NCCC(N)=O)c6)nc(Nc6cccc(S(=O)(=O)NCCC(N)=O)c6)n5)cc4S(=O)(=O)O)c(S(=O)(=O)O)c3)n2)c1 | > 25 | 1.2 | 0.24
Cc1cc(-c2cc(C)c(Nc3nc(Nc4cccc(S(=O)(=O)N(CCC(N)=O)CCC(N)=O)c4)nc(Nc4cccc(S(=O)(=O)N(CCC(N)=O)CCC(N)=O)c4)n3)cc2S(=O)(=O)O)c(S(=O)(=O)O)cc1Nc1nc(Nc2cccc(S(=O)(=O)N(CCC(N)=O)CCC(N)=O)c2)nc(Nc2cccc(S(=O)(=O)N(CCC(N)=O)CCC(N)=O)c2)n1 | 20 | 20.5 | 0.25
NC(=O)CCN(CCC(N)=O)C(=O)c1cccc(Nc2nc(Nc3cccc(C(=O)N(CCC(N)=O)CCC(N)=O)c3)nc(Nc3ccc(-c4ccc(Nc5nc(Nc6cccc(C(=O)N(CCC(N)=O)CCC(N)=O)c6)nc(Nc6cccc(C(=O)N(CCC(N)=O)CCC(N)=O)c6)n5)cc4S(=O)(=O)O)c(S(=O)(=O)O)c3)n2)c1 | – | – | > 25
NC(=O)CCN(CCC(N)=O)S(=O)(=O)c1ccc(Nc2nc(Nc3ccc(S(=O)(=O)N(CCC(N)=O)CCC(N)=O)cc3)nc(Nc3ccc(-c4ccc(Nc5nc(Nc6ccc(S(=O)(=O)N(CCC(N)=O)CCC(N)=O)cc6)nc(Nc6ccc(S(=O)(=O)N(CCC(N)=O)CCC(N)=O)cc6)n5)cc4S(=O)(=O)O)c(S(=O)(=O)O)c3)n2)cc1 | 17.7 | 14.7 | 2.9
NC(=O)CCN(CCC(N)=O)S(=O)(=O)c1cccc(Nc2nc(Nc3cccc(S(=O)(=O)N(CCC(N)=O)CCC(N)=O)c3)nc(Nc3ccc(-c4ccc(Nc5nc(Nc6cccc(S(=O)(=O)N(CCC(N)=O)CCC(N)=O)c6)nc(Nc6cccc(S(=O)(=O)N(CCC(N)=O)CCC(N)=O)c6)n5)cc4C(=O)O)c(C(=O)O)c3)n2)c1 | 7.5 | 0.9 | 0.35
Cc1ccc(S(=O)(=O)N(CCC(N)=O)CCC(N)=O)cc1Nc1nc(Nc2ccc(-c3ccc(Nc4nc(Nc5cc(S(=O)(=O)N(CCC(N)=O)CCC(N)=O)ccc5C)nc(Nc5cc(S(=O)(=O)N(CCC(N)=O)CCC(N)=O)ccc5C)n4)cc3S(=O)(=O)O)c(S(=O)(=O)O)c2)nc(Nc2cc(S(=O)(=O)N(CCC(N)=O)CCC(N)=O)ccc2C)n1 | – | – | > 25
NC(=O)CCN(CCC(N)=O)S(=O)(=O)c1cccc(Nc2nc(Nc3cccc(S(=O)(=O)N(CCC(N)=O)CCC(N)=O)c3)nc(Nc3ccc(-c4ccc(Nc5nc(Nc6cccc(S(=O)(=O)N(CCC(N)=O)CCC(N)=O)c6)nc(Nc6cccc(S(=O)(=O)N(CCC(N)=O)CCC(N)=O)c6)n5)cc4CO)c(CO)c3)n2)c1 | > 25 | > 25 | > 25
Cc1cc(-c2ccc(Nc3nc(Nc4cccc(S(=O)(=O)N(CCC(N)=O)CCC(N)=O)c4)nc(Nc4cccc(S(=O)(=O)N(CCC(N)=O)CCC(N)=O)c4)n3)c(C)c2)ccc1Nc1nc(Nc2cccc(S(=O)(=O)N(CCC(N)=O)CCC(N)=O)c2)nc(Nc2cccc(S(=O)(=O)N(CCC(N)=O)CCC(N)=O)c2)n1 | 25 | > 25 | > 25
COC(=O)c1cc(Nc2nc(Nc3cccc(S(=O)(=O)N(CCC(N)=O)CCC(N)=O)c3)nc(Nc3cccc(S(=O)(=O)N(CCC(N)=O)CCC(N)=O)c3)n2)ccc1-c1ccc(Nc2nc(Nc3cccc(S(=O)(=O)N(CCC(N)=O)CCC(N)=O)c3)nc(Nc3cccc(S(=O)(=O)N(CCC(N)=O)CCC(N)=O)c3)n2)cc1C(=O)OC | – | > 25 | > 25
